Assay results gathered from unrelated publications.
Target: Serine/threonine-protein kinase PAK 4 (PAK4, Homo sapiens, UniProt O96013)

C=CC(=O)N1CCC[C@@H](n2nc(-c3ccc(Oc4ccccc4)cc3)c3c(N)ncnc32)C1 — inhibition (enzyme activity, inhibitor; 1 µM): 6%
COc1ccc2[nH]c3c4[nH]c5ccc(OC)cc5c4c4c(c3c2c1)C(=O)NC4=O — remaining binding (binding; 1 µM): 90%
COc1ccc2oc(-c3ccc4nc(N)oc4c3)c/c(=N\c3ccccc3NC(=O)CCN)c2c1 — remaining binding (binding; 1 µM): 104%
C[C@H]1CC[C@H](n2c3cnccc3c3cnc(Nc4ccc5c(n4)CCN(C(=O)CO)C5)nc32)CC1 — remaining signal (cell-free assay; 1 µM): 92%
N#Cc1ccc(NC(=O)Nc2ccccc2)cc1 — remaining binding (cell-free assay, competition with immobilised ligand; 25 µM): 85%
CC(C)S(=O)(=O)c1ccc2nccc(Nc3ccc4sc(C5CCCC5)nc4c3)c2c1 — activity vs control (enzyme activity, inhibitor; 1 µM): 104%
Cc1cc(O)c(-c2ccc([C@@H](C)CN(C)C)cc2)c2c1[nH]c(=O)c1sccc12 — inhibition (cell-free assay, inhibitor; 0.1 µM, lysate): -7.15%
CCCCC(=O)Nc1ccc(-c2ccc3ncn(CCC)c(=O)c3c2)cn1 — remaining binding (binding, competition with immobilised ligand; 0.5 µM): 98%
C1=C/COCc2cc(ccc2OCCN2CCCC2)Nc2nccc(n2)-c2cccc(c2)COC/1 — remaining binding (binding; 0.1 µM): 94%
CC#CC(=O)N1CCC[C@H]1c1nc(-c2ccc(C(=O)Nc3ccccn3)cc2)c2c(N)nccn12 — inhibition (enzyme activity, inhibitor; 1 µM): 0%
